Screening data deposited in PubChem BioAssay by Broad Institute.
rRNA inh HTS – inhibits bacterial ribosomal RNA function over humanized ribosomes. GFP signal change (wild-type ribosome), % (concentration not given with the values). hit rate 1.6% among 350,000. E. coli WT GFP vs humanized-ribosome RFP mutants, fluorescence, 24 h; hits give low values; DMSO median 0, no signal -100;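 active means significant combined selectivity score with lowered wild-type GFP, culture density cut under 30%, mutant RFP and density less affected; inactive means any of these conditions unmet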
S100A4 MyoIIA – blocks human S100A4 binding to myosin IIA peptide | inhibition, % at 10.7 µM | AID 652163 | hit rate 0.14% among 360,000 | S100A4/TAMRA-MyoIIA peptide fluorescence polarization | P26447;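 active means mean inhibition of at least 70% across replicates, with every replicate also reaching that level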
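Assay system: human S100A4 monomer with TAMRA-labelled myosin IIA peptide / Buffer or medium: Calcium-containing HEPES buffer, pH 7.2 / Reagent: TAMRA-labelled myosin IIA heavy-chain peptide probe, 5 nM / Compound: one dose per compound / Timing: polarization read 5 min after assay mix addition, stable 5–60 min / Benchmarks: neutral control DMSO, positive control TFP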
SIRT5 block – inhibitors of human sirtuin-5 desuccinylase; Purified SirT5, succinyl-peptide AMC, trypsin-coupled fluorescence; Q9NXA8; hit rate 1.1% among 330,000; inhibition, % at 15 µM; in the data active means inhibition above about 15%
ERAP1 HTS inh – inhibitors of human ERAP1 aminopeptidase. recombinant ERAP1, Leu-AMC fluorescence, 60 min. inhibition, % at 10.7 µM. hit rate 0.15% among 340,000. AID 652197;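 active means mean replicate inhibition of at least 30%, or all replicates individually reaching that 30% level; inactive means mean below 30% and not every replicate reaching it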;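 further: 0% = neutral control wells and 100% = L-leucinethiol positive control wells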
Target sequence (Q9NZ08 whole entry, looked up): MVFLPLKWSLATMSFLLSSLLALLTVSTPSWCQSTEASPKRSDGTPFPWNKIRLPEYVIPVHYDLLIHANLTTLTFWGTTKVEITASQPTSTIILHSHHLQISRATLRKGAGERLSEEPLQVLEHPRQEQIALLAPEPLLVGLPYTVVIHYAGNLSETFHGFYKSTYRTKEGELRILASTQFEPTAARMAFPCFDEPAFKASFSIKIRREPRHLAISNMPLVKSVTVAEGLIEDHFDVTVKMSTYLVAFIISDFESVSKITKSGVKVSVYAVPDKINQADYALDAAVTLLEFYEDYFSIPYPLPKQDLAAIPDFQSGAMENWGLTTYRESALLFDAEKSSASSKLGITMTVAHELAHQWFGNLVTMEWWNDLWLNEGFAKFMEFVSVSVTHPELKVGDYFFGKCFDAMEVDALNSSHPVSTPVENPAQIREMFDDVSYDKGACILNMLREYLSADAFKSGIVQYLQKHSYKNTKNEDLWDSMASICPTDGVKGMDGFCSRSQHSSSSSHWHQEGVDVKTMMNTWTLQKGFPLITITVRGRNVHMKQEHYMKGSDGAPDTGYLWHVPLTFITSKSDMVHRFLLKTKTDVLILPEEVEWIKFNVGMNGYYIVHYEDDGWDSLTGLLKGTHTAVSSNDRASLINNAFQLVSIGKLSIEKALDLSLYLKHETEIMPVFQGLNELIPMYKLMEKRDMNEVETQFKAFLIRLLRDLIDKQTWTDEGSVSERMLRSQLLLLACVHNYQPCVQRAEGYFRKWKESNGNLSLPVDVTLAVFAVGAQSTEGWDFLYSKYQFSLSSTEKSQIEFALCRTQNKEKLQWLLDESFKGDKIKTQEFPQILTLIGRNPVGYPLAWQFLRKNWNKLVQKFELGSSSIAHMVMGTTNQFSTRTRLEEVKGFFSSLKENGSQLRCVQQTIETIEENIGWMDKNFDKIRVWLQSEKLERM
F508del corr – correctors of CFTR F508del function in bronchial epithelial cells; CFBE cells, YFP halide quenching; stimulated with forskolin plus potentiator P3; % fluorescence drop versus neutral controls; activity (quench increase), % at 7.58 µM; hit rate 0.36% among 350,000; AID 720511;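 active means mean added fluorescence quench of at least 8% versus neutral control, with both replicates also reaching 8%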;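 further: cells transiently co-express mutant CFTR-F508del with the halide-sensitive YFP; corrector assay measuring rescue of mutant channel to the surface after 24 h compound exposure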
Starred values were filed as active, the others as inactive; . = no result given; ! = not active in a repeat. Shown are actives, neighbours in structure and some others; about 3.1% of the full set was active somewhere.

SMILES	rRNA inh HTS	S100A4 MyoIIA	SIRT5 block	ERAP1 HTS inh	F508del corr
COc1ccc(NC(=O)Nc2ccc3c(c2)CC(=O)N([C@H](C)CO)C[C@@H](C)[C@@H](CN(C)S(C)(=O)=O)O3)cc1	5.6	3.2	0.6	-1.3	1.0
Cc1ccccc1NC(=O)/C(C#N)=C\c1cc(C)n(-c2ccc(C(=O)O)cc2)c1C	-22.9*	-1.8	14.5	15.0	0.8
CO[C@H]1CN(C)C(=O)c2cc(NC(C)=O)ccc2OC[C@H](C)N(Cc2ccccn2)C[C@H]1C	-1.2	141.4*	2.4	-0.2	3.8
C[C@H](CO)N1C[C@H](C)[C@H](CN(C)C(=O)NC2CCCCC2)Oc2ccc(NC(=O)Nc3ccccc3)cc2C1=O	-8.6	-3.8	21.7*	-1.9	1.2
Cc1noc(C)c1NC(=O)N(C)C[C@@H]1OCCCC[C@@H](C)Oc2ccc(NC(=O)Nc3cccc4ccccc34)cc2C(=O)N([C@@H](C)CO)C[C@@H]1C	.	-6.4	.	-2.3	-0.6
Cc1ccc(C)c(NC2=C(Cl)C(=O)OC2OC(=O)c2ccco2)c1 (stereo not given)	-27.5*	-0.2	0.1	12.8	-0.3
COc1ccc(N2CCN(C(=O)[C@@H](NC(=O)c3ccccc3Cl)C(C)C)CC2)cc1	-4.6	-2.1	16.4*	-2.9	-1.6
COc1ccc(S(=O)(=O)Nc2ccc3c(c2)CC(=O)N([C@H](C)CO)C[C@H](C)[C@H](CN(C)Cc2ccc(Oc4ccccc4)cc2)O3)cc1	-3.2	-7.6	11.7	2.0	5.5
COc1cccc(F)c1C(C[N+](=O)[O-])c1c(N)n(C)c(=O)n(C)c1=O (stereo not given)	-24.1*	-6.0	2.1	.	-5.2
O=C(O)c1cc(S(=O)(=O)Nc2ccccc2Cc2ccccc2)ccc1Cl	-6.0	-2.3	-4.1	-2.2	-2.2
O=C(O)c1ccc2nc3c(nc2c1)-c1ccccc1C3=O	-38.3	-0.4	8.7	15.1	.
O=C(O)c1cc2ccc(O)cc2oc1=O	36.2	7.7	-57.8	.	-3.4
COc1cccc2cc(-c3n[nH]c(=S)n3C)oc12	-8.2	-0.5	-4.8	-3.0	-0.9
O=S(=O)(N[C@@H]1CC[C@H](CCn2cc(-c3cccc(F)c3)nn2)O[C@@H]1CO)c1ccc(F)cc1	-7.4	57.1	0.0	-0.9	-1.5
O=C(c1cc(-c2ccccc2Cl)nc2ccccc12)N1CCC1	7.3	-1.7	-0.3	-4.1	3.5
C[C@H]1CN([C@@H](C)CO)C(=O)c2cc(NS(=O)(=O)c3ccc(F)cc3)ccc2O[C@@H]1CN(C)Cc1ccc(C(=O)O)cc1	6.1	0.8	-1.8	1.8	-2.4
Cc1ccc(S(=O)(=O)NN2C(=O)/C(=C/c3cccs3)SC2=S)cc1	-34.2*	14.4	5.4	0.3	2.5
O=C(NCC[C@@H]1CC[C@@H](NS(=O)(=O)c2cccc(F)c2)[C@@H](CO)O1)C1CCOCC1	3.8	-1.1	38.0*	0.4	1.4
CC(c1ccon1)N(C)C(=O)c1ccc2nc(Cc3cccc(Cl)c3)oc2c1 (stereo not given)	-28.2*	1.2	-2.6	7.3	-2.4
O=C(C[C@H]1C[C@@H]2c3cc(NS(=O)(=O)c4ccc(F)cc4)ccc3O[C@@H]2[C@@H](CO)O1)N1CCCCC1	-4.5	5.3	-1.5	-0.3	-2.2
COc1ccc(NC(=O)Nc2ccc3c(c2)C(=O)N([C@H](C)CO)C[C@@H](C)[C@@H](CN(C)C(=O)C2CCCCC2)OCCCC[C@H](C)O3)cc1	8.8	-4.0	16.8*!	-0.1	-1.5
C[C@@H]1CN([C@H](C)CO)C(=O)Cc2cc(NC(=O)CCN3CCOCC3)ccc2O[C@@H]1CN(C)C(=O)Nc1cccc2ccccc12	0.9	-8.9	5.6	-1.4	-1.4
O=S(=O)(O)c1ccc(O)c2cc(Nc3ccccc3)ccc12	.	3.0	62.8*	4.3	-0.2
Cc1ccc(S(=O)(=O)N(C)C[C@H]2Oc3c(NC(=O)Nc4ccc5c(c4)OCO5)cccc3C(=O)N([C@H](C)CO)C[C@H]2C)cc1	-8.6	0.3	12.5	-5.4	0.3
COc1ccc(C(=O)c2ccccc2Cl)cc1OC	-2.8	-1.4	1.5	2.4	4.7
SMILES	rRNA inh HTS	S100A4 MyoIIA	SIRT5 block	ERAP1 HTS inh	F508del corr
Cc1noc(C)c1S(=O)(=O)Nc1ccc2c(c1)C(=O)N([C@H](C)CO)C[C@@H](C)[C@H](CN(C)Cc1ccc(C(F)(F)F)cc1)OCCCC[C@H](C)O2	-7.7	-8.4	17.7*	0.4	0.0
C[C@@H]1CCCCO[C@@H](CN(C)C(=O)C2CCCCC2)[C@H](C)CN([C@@H](C)CO)C(=O)c2cc(NC(=O)C3CCCCC3)ccc2O1	-27.3	-4.2	-1.5	1.7	0.7
O=C(CSc1nc2ccsc2c(=O)n1CC1CCC(C(=O)O)CC1)c1ccc(Cl)cc1 (stereo not given)	-0.2	-2.5	16.1*	-0.6	1.9
CN(C)CCN(Cc1ccco1)C(=O)c1cc2c(Cl)nc3ccccc3c2s1	-33.4*	2.4	-3.2	-1.0	.
CCN1[C@H](C(=O)NCc2ccccc2)[C@@H](CO)[C@@H]2Cn3c(ccc(-c4ccncc4)c3=O)[C@@H]21	1.4	-3.5	19.5*	0.7	2.1
CC(=O)COc1ccc2c(-c3ccccc3)cc(=O)oc2c1C	-17.9*	-4.0	-5.4	-0.1	-0.8
COCC(=O)Nc1ccc2c(c1)OC[C@@H](C)N(CC1CC1)C[C@H](C)[C@@H](OC)CN(C)C2=O	0.6	17.9	5.4	.	-0.9
CN(C)CC(=O)N[C@@H]1CC[C@@H](CCNC(=O)Nc2ccc(C(F)(F)F)cc2)O[C@H]1CO	-59.3	13.5	-7.8	2.0	-1.4
CCOc1ccc(/C=C2\SC(=S)N(CCCC(=O)NCCCN3CCOCC3)C2=O)cc1	-20.7*	-0.6	-1.6	3.2	-0.9
Nc1ccn([C@@H]2O[C@H](CO)[C@@H](O)[C@@H]2O)c(=O)n1	.	-2.6	-3.1	-0.3	19.3*
CO[C@@H]1CN(C)C(=O)c2cc(NC(C)=O)ccc2OC[C@H](C)N(C(=O)c2ccccc2F)C[C@@H]1C	0.1	-2.4	2.5	-0.5	0.7
COc1ccccc1N(C(C)=O)C1=C(Cl)C(=O)c2ccccc2C1=O	-8.7	-2.1	.	60.5*	-7.4
CN1c2ccc(-c3ccccc3)cc2[C@H]2[C@H](CCN2C(=O)c2ccccc2)[C@H]1CO	-2.1	22.4	.	-7.3	1.3
Cc1ccc(C)c(NC(=S)NCCc2c[nH]c3ccccc23)c1	-16.9	-1.1	-3.4	10.7	0.2
N#Cc1c(-c2ccc(Cl)cc2)cc(-c2ccccc2)nc1SCC(=O)O	-49.2	-1.2	8.3	4.9	-0.2
CC1(Cc2ccc(C(F)(F)F)nc2)C(=O)Nc2cc(-c3ccccc3Cl)ccc21 (stereo not given)	-0.5	3.5	.	-2.6	1.5
C[C@H](NC(=O)Cc1cccc2ccccc12)C(=O)NCc1ccccc1	-31.6*	-2.4	-4.6	-3.7	3.2
COc1ccc(NC(=O)CN2CCN(c3ccccc3C)CC2)cc1	-31.0*	9.6	-4.9	-1.5	0.6
CCOc1ccc(C(C)C)cc1S(=O)(=O)n1ccnc1C	13.9	5.7	16.7*	3.1	-0.1
